In ChEMBL document CHEMBL1250450, “Well-defined regions of the Plasmodium falciparum reticulocyte binding protein homologue 4 mediate interaction with red blood cell membrane” (J Med Chem, 2010):
The source made the active and inactive calls. Residues, ends and D or L forms follow the SMILES beside them.

Experiments:
Homo sapiens [1] = organism: Homo sapiens; test: Binding affinity to RBC membrane receptor in 1 mg/mL chymotrypsin pretreated human RBC relative to untreated RBC
Outline: (§1)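 Human RBCs (60% hematocrit) treated 1 h at 37 °C with neuraminidase (150 μU/mL), chymotrypsin (1 mg/mL) or trypsin (1 mg/mL). Standard radiolabeled-peptide binding then run on treated cells at 20% hematocrit. Binding expressed relative to untreated RBCs set as 100%.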

Homo sapiens [2] = organism: Homo sapiens; test: Binding affinity of radio labeled compound to 32 kDa RBC membrane receptor in human RBC cross-linked with bis-(sulfosuccinimidyl)suberate by autoradiography using SDS-PAGE
Outline: (§2)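 Radioiodinated peptide (chloramine-T method) incubated with 2.1 × 10^7 human RBCs, then cross-linked with BS3 (1 mg/mL) for 1 h at 4 °C. Reaction stopped with Tris-HCl. Membranes lysed (Tris/NaCl/EDTA/PMSF), mixed with Laemmli buffer, spun 15000g for 15 min, resolved on 12% SDS-PAGE against prestained markers.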

Plasmodium falciparum [3] = test: Antiplasmodial activity against Plasmodium falciparum FCB2 assessed as inhibition of merozoite invasion of human erythrocytes at 200 uM after 18 hrs using hydroethidine staining by flow cytometry; type: functional; conditions: FCB2, 18 h
Outline: (§3)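 Schizont-synchronized P. falciparum FCB-2 cultures incubated in triplicate with peptide (100 and 200 μM) using normal RBCs or, for the neuraminidase line, neuraminidase-treated RBCs. 37 °C for 18 h under 5% O2, 5% CO2, 90% N2. Cells washed with PBS, hydroethidine-labeled, read by flow cytometry (FL2). Inhibition controls were EGTA- and chloroquine-treated infected RBCs; uninfected RBCs served as invasion control.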

Plasmodium falciparum [4] = test: Antiplasmodial activity against Plasmodium falciparum FCB2 assessed as inhibition of merozoite invasion of neuraminidase pretreated human erythrocytes at 200 uM after 18 hrs using hydroethidine staining by flow cytometry; type: functional; outline: as §3
Homo sapiens [5] = organism: Homo sapiens; test: Binding affinity of radio labeled compound to 20 kDa RBC membrane receptor in human RBC cross-linked with bis-(sulfosuccinimidyl)suberate by autoradiography using SDS-PAGE; outline: as §2
[6] = Binding affinity to RBC membrane receptor in human RBC assessed as dissociation constant by gamma counter
Outline: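 Saturation assay: 7.5 × 10^7 human RBCs incubated in triplicate with 125I-peptide over 0-2200 nM, with or without 6 nmol unlabeled peptide. Cells washed in HBS and counted by gamma counter. Kd, Hill coefficient and sites per cell came from Hill analysis.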

Homo sapiens [7] = organism: Homo sapiens; test: Binding affinity to RBC membrane receptor in 1 mg/mL trypsin pretreated human RBC relative to untreated RBC; outline: as §1
Homo sapiens [8] = organism: Homo sapiens; test: Binding affinity of radio labeled compound to 22 kDa RBC membrane receptor in human RBC cross-linked with bis-(sulfosuccinimidyl)suberate by autoradiography using SDS-PAGE; outline: as §2
Homo sapiens [9] = organism: Homo sapiens; test: Binding affinity of radio labeled compound to 25 kDa RBC membrane receptor in human RBC cross-linked with bis-(sulfosuccinimidyl)suberate by autoradiography using SDS-PAGE; outline: as §2
Homo sapiens [10] = organism: Homo sapiens; test: Binding affinity to RBC membrane receptor in human RBC assessed as specific binding activity measured as ratio of specifically bound peptide/added peptide by gamma counter
Outline: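 1 × 10^8 healthy-donor RBCs incubated in triplicate with four rising concentrations of 125I-peptide (0-560 nM), with or without unlabeled peptide, then washed in HBS (pH 7.4) and gamma-counted. Specific binding (total minus nonspecific) plotted against added peptide; the slope is the specific binding activity. The HABP cutoff is ≥2%.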

Homo sapiens [11] = organism: Homo sapiens; test: Binding affinity to RBC membrane receptor in 150 uU/mL neuraminidase pretreated human RBC relative to untreated RBC; outline: as §1
Plasmodium falciparum [12] = test: Antiplasmodial activity against Plasmodium falciparum FCB2 assessed as inhibition of merozoite invasion of human erythrocytes at 1.85 mg/mL after 18 hrs using hydroethidine staining by flow cytometry; type: functional; design: scale not given: the % may be the effect or the level left; outline: as §3
Plasmodium falciparum [13] = test: Antiplasmodial activity against Plasmodium falciparum FCB2 assessed as inhibition of merozoite invasion of human erythrocytes at 0.93 mg/mL after 18 hrs using hydroethidine staining by flow cytometry; type: functional; design: scale not given: the % may be the effect or the level left; outline: as §3
Plasmodium falciparum [14] = test: Antiplasmodial activity against Plasmodium falciparum FCB2 assessed as inhibition of merozoite invasion of human erythrocytes at 1.9 mg/mL after 18 hrs using hydroethidine staining by flow cytometry; type: functional; design: scale not given: the % may be the effect or the level left; outline: as §3

Compound	Activity (Homo sapiens [1]) [%]	Activity (Homo sapiens [2])	inhibition at 200 µM (Plasmodium falciparum [3]) [%]	inhibition at 200 µM (Plasmodium falciparum [4]) [%]	Activity (Homo sapiens [5])	Kd [6] [nM]	Activity (Homo sapiens [7]) [%]	Activity (Homo sapiens [8])	Activity (Homo sapiens [9])	Activity (Homo sapiens [10]) [%]	Activity (Homo sapiens [11]) [%]	Activity (Plasmodium falciparum [12]) [%]	Activity (Plasmodium falciparum [13]) [%]	Activity (Plasmodium falciparum [14]) [%]
CC[C@H](C)[C@H](NC(=O)[C@H](CC(=O)O)NC(=O)[C@H](CC(=O)O)NC(=O)[C@@H](NC(=O)[C@H](Cc1ccc(O)cc1)NC(=O)[C@H](CCCCN)NC(=O)[C@H](CCCCN)NC(=O)[C@@H](NC(=O)[C@H](CC(N)=O)NC(=O)[C@@H](NC(=O)[C@@H](N)CS)[C@@H](C)O)[C@@H](C)CC)[C@@H](C)O)C(=O)N[C@@H](CS)C(=O)N[C@@H](CC(C)C)C(=O)N[C@@H](CO)C(=O)N[C@H](C(=O)N[C@@H](CCCCN)C(=O)N1CCC[C@H]1C(=O)N[C@@H](CCCCN)C(=O)N[C@@H](C)C(=O)N[C@@H](CC(C)C)C(=O)O)[C@@H](C)CC (H-CTNIKKYTDDICLSIKPKAL-OH)	52.8	Active	52	47	Active	870	172	Active	Active	> 2	101	–	–	–
CCN(CC)CCCC(C)Nc1ccnc2cc(Cl)ccc12 (centres undefined) [CHLOROQUINE]	–	–	–	–	–	–	–	–	–	–	–	97	96	–
O=C(O)CN(CCOCCOCCN(CC(=O)O)CC(=O)O)CC(=O)O [EGTAZIC ACID]	–	–	–	–	–	–	–	–	–	–	–	–	–	90
H-CIQIKKKVDELYNIYDQLFK-OH	53.3	Active	46	50	Active	–	75.2	Active	Active	> 2	80.7	–	–	–
H-KHIVNKIQENFKLNQNKYIH-OH	132	–	51	51	–	590	94.1	–	–	> 2	115	–	–	–
H-KIMQNIQQTTNRLKINIKKIY-OH	60.1	–	54	46	–	750	15.2	–	–	> 2	129	–	–	–
H-LFDYTHLWDNAQFTRTKENI-OH	31.4	–	50	58	–	1200	24.9	–	–	> 2	166	–	–	–
H-LNFTHKTIQQILQQQYKNNT-OH	79.7	–	45	47	–	850	43	–	–	> 2	94.9	–	–	–
H-LNTILHRNEQTKNATRSYNM-OH	22.5	–	47	46	–	850	43.9	–	–	> 2	92.2	–	–	–
H-QEKNTLAQFLYNADIKKYID-OH	0.01	Active	38	53	Active	–	1.01	Active	Active	> 2	110	–	–	–
H-QEQNRIYNELQNKIKQIKNV-OH	102	Active	85	88	Active	880	32	Active	Active	> 2	93	–	–	–
H-QIYKNELKDRIKETQTKINL-OH	288	Active	47	49	Active	590	0.03	Active	Active	> 2	128	–	–	–
H-YDKLNEHVINNLYTKSKDSL-OH	26.3	–	43	39	–	480	16.7	–	–	> 2	312	–	–	–
H-YNKNNIKDIYQQFKNIQQQL-OH	114	Active	46	49	Active	400	87	Active	Active	> 2	153	–	–	–
